One data set deals with Enterococcus faecalis. Put plainly: Antibacterial activity against Enterococcus faecalis ATCC29212 assessed as inhibition of bacterial growth incubated for 20 to 22 hrs by broth microdilution method. Format: functional. The note with it: time 20-22 hrs. Put shortly:
(§1)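 Broth microdilution per CLSI in cation-adjusted Mueller–Hinton broth, twofold dilutions over […]. Inoculum by direct colony suspension, 5 × 10^4 CFU per well. E. coli and S. aureus grown on MHA; E. faecalis, M. catarrhalis and streptococci on MHA with 5% sheep blood; streptococcal broth supplemented with 5% horse serum. MIC read visually after 20–22 h at 37 °C, ambient air.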

In a further data set the test system is Escherichia coli. The experiment in a line: Antibacterial activity against hypersensitive AcrAB deficient Escherichia coli assessed as inhibition of bacterial growth incubated for 20 to 22 hrs by broth microdilution method. Format: functional. The note with it: time 20-22 hrs. The procedure, abridged:
as §1
A general note: Broth dilution looks for growth in wells or tubes with falling amounts of substance.

In the next data set the test system is Staphylococcus aureus. Put plainly: Antibacterial activity against Staphylococcus aureus ATCC 29213 incubated assessed as inhibition of bacterial growth for 20 to 22 hrs by broth microdilution method. The format is functional. The note with it: time 20-22 hrs. The procedure, abridged:
as §1

Another data set concerns Moraxella catarrhalis. Put plainly: Antibacterial activity against Moraxella catarrhalis ATCC 23246 assessed as inhibition of bacterial growth incubated for 20 to 22 hrs by broth microdilution method. The format is functional. The note with it: time 20-22 hrs. The procedure, abridged: as §1
Data set [1] concerns Streptococcus pneumoniae. Put plainly: Antibacterial activity against Macrolide sensitive Streptococcus pneumoniae clinical isolate B0652 assessed as inhibition of bacterial growth incubated for 20 to 22 hrs by broth microdilution method. Particulars: time 20-22 hrs. Format: functional. The procedure, abridged:
(§2)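 CLSI broth microdilution MIC in cation-adjusted Mueller Hinton broth supplemented with 5% horse serum for streptococci. Twofold dilutions across a 128–0.25 range. Strains grown on MHA with 5% sheep blood; inoculum by direct colony suspension, 5 × 10^4 CFU per well. Read visually after 20–22 h at 37 °C in ambient air; azithromycin and ampicillin as reference antibiotics.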

The subject of data set [2] is Streptococcus pyogenes. The experiment in a line: Antibacterial activity against Macrolide resistant Streptococcus pyogenes clinical isolate B0545 assessed as inhibition of bacterial growth incubated for 20 to 22 hrs by broth microdilution method. The format is functional. The note with it: time 20-22 hrs. The procedure, abridged:
as §2

For data set [3], the system named is Streptococcus pyogenes. The experiment in a line: Antibacterial activity against Macrolide sensitive Streptococcus pyogenes clinical isolate B0542 assessed as inhibition of bacterial growth incubated for 20 to 22 hrs by broth microdilution method. The format is functional. Particulars: time 20-22 hrs. The procedure, abridged: as §1
Data set [4] has as its system Streptococcus pneumoniae. Put plainly: Antibacterial activity against Macrolide resistant Streptococcus pneumoniae clinical isolate B0326 assessed as inhibition of bacterial growth incubated for 20 to 22 hrs by broth microdilution method. Format: functional. Particulars: time 20-22 hrs. Put shortly:
as §2

Data set [5] concerns Calf thymus DNA. Put plainly: Binding affinity to calf thymus double stranded DNA minor groove assessed as assessed as effect on CD spectrum at pH 7 by CD spectroscopy. The note with it: Bos taurus. The format is nucleic-acid assay. The procedure, abridged:
(§3)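 CD titration at 25 °C, sodium cacodylate buffer pH 7, I = 0.05 mol dm−3: portions of compound stock (1 × 10−3 mol dm−3 in water, or DMSO for one compound) added to polynucleotide, e.g. poly(dAdT)2 at 2.0 × 10−5 mol dm−3. Scan 500–220 nm, 200 nm min−1, 3 accumulations. Polynucleotide concentration as phosphate.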

Data set [6] relates to AT rich DNA. The experiment in a line: Binding affinity to double stranded [poly(dA-dT)2] DNA (unknown origin) assessed as stabilization of DNA by measuring change in melting temperature at pH 7 by UV/Vis-spectrophotometry. The format is nucleic-acid assay. Particulars: Homo sapiens. The procedure, abridged:
(§4)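 Thermal denaturation in sodium cacodylate buffer, pH 7.0, I = 0.05 mol dm−3, compound/polynucleotide ratio r = 0.3. Absorbance at 260 nm followed versus temperature, ligand absorbance subtracted, scale normalized. Tm from first-derivative maximum, checked by tangent method. ΔTm = Tm(complex) − Tm(free nucleic acid), mean of at least two runs, error ±0.5 °C. ctDNA sonicated and filtered.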

For data set [7], the system named is AT rich DNA. Put plainly: Binding affinity to double stranded [poly(dA-dT)2] DNA (unknown origin) minor groove assessed as effect on CD spectrum at pH 7 by CD spectroscopy. Format: nucleic-acid assay. The procedure, abridged:
as §3

Data set [8] is described as follows: Cytotoxicity against human HepG2 cells assessed as reduction in cell viability incubated overnight by MTT assay. Format: toxicity, cell-based. (Tetrazolium dyes change colour on reduction, which living cells bring about.)
Data set [9] concerns Calf thymus DNA. Put plainly: Binding affinity to calf thymus double stranded DNA assessed as stabilization of DNA by measuring change in melting temperature at pH 7 by UV/Vis-spectrophotometry. Format: nucleic-acid assay. Particulars: Bos taurus. The procedure, abridged:
as §4

Data set [10] relates to AT rich DNA. The experiment in a line: Binding affinity to double stranded [poly(dA-dT)2] DNA (unknown origin) assessed as change in fluorescence intensity at pH 7 by fluorescence spectroscopy relative to control. The format is nucleic-acid assay. The note with it: Homo sapiens. The procedure, abridged: (§5)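 Fluorimetric titration at 25 °C, sodium cacodylate buffer pH 7.0, I = 0.05 mol dm−3: polynucleotide portions added to compound (e.g. 1 × 10−6 mol dm−3). Excitation ≥ 300 nm to avoid inner filter effect. Data fitted by Scatchard equation, recalculated at fixed n = 0.2 [bound compound]/[polynucleotide]; I/I0 is the calculated complex fluorescence over starting compound fluorescence.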

Data set [11] relates to AT rich DNA. The experiment in a line: Binding affinity to double stranded [poly(dA-dT)2] DNA (unknown origin) assessed as binding constant at pH 7 by fluorescence spectroscopy. The format is nucleic-acid assay. The note with it: Homo sapiens. The procedure, abridged:
as §5

≈ marks a conversion by molar mass, not a printed value. Calls of active or inactive are those of the source. No cut-off for these calls is given here.

Take `COc1cc(-c2nc3ccc(C4=NCCCN4)cc3s2)ccc1OCc1ccccn1.Cl`: the minimum inhibitory concentration (MIC) was above 128 µg/mL in the data set on Enterococcus faecalis, 128 µg/mL in the data set with Escherichia coli, above 128 µg/mL in the data set on Staphylococcus aureus and 32 µg/mL in the data set on Moraxella catarrhalis.
Take `CC[C@H]1OC(=O)[C@H](C)[C@@H](O[C@H]2C[C@@](C)(OC)[C@@H](O)[C@H](C)O2)[C@H](C)[C@@H](O[C@@H]2O[C@H](C)C[C@H](N(C)C)[C@H]2O)[C@](C)(O)C[C@@H](C)CN(C)[C@H](C)[C@@H](O)[C@]1(C)O` [AZITHROMYCIN]: the MIC in the data set with Enterococcus faecalis came to 0.125 µg/mL (≈ 0.167 µM); in the data set on Escherichia coli it was 0.5 µg/mL (≈ 0.668 µM); in the data set on Staphylococcus aureus it was 2 µg/mL (≈ 2.67 µM); in the data set with Moraxella catarrhalis, 8 µg/mL (≈ 10.7 µM); with Streptococcus pneumoniae [1], 0.125 µg/mL (≈ 0.167 µM); in the data set with Streptococcus pyogenes [2], 8 µg/mL (≈ 10.7 µM). Also, the values for the minimum inhibitory concentration (MIC) in the data set on Streptococcus pyogenes [3] and in the data set with Streptococcus pneumoniae [4] were 0.125 µg/mL (≈ 0.167 µM) and 16 µg/mL (≈ 21.4 µM), respectively.
For the compound `COc1cc(-c2nc3ccc(C4=NCCCN4)cc3s2)ccc1OCc1c[nH]nn1.Cl`, the MIC with Enterococcus faecalis was above 128 µg/mL; in the data set on Escherichia coli, 128 µg/mL; in the data set with Staphylococcus aureus, above 128 µg/mL; in the data set on Moraxella catarrhalis, 32 µg/mL.
For the compound `COc1cc(-c2nc3ccc(C4=NCCCN4)cc3s2)ccc1OCc1cn(Cc2ccccc2)nn1.Cl`, the MIC is 128 µg/mL with Enterococcus faecalis, 64 µg/mL with Escherichia coli, above 128 µg/mL with Staphylococcus aureus and 16 µg/mL in the data set with Moraxella catarrhalis.
For the compound `CC1(C)S[C@@H]2[C@H](NC(=O)[C@H](N)c3ccccc3)C(=O)N2[C@H]1C(=O)O` [AMPICILLIN], the MIC in the data set on Streptococcus pneumoniae [1], in the data set with Streptococcus pyogenes [2], in the data set on Streptococcus pyogenes [3] and with Streptococcus pneumoniae [4] was 0.25 µg/mL (≈ 0.715 µM) each time.
`Cl.Fc1cc(-c2nc3ccc(C4=NCCCN4)cc3s2)ccc1OCc1c[nH]nn1`: the minimal inhibitory concentration (MIC) with Enterococcus faecalis is above 128 µg/mL; with Escherichia coli, above 128 µg/mL; with Staphylococcus aureus it was 128 µg/mL; in the data set on Moraxella catarrhalis, above 128 µg/mL.
Turning to `Cl.c1ccc(Cn2cc(COc3ccc(-c4nc5ccc(C6=NCCCN6)cc5s4)cc3)nn2)cc1`, the MIC with Enterococcus faecalis worked out at 128 µg/mL; with Escherichia coli, 32 µg/mL; with Staphylococcus aureus, 128 µg/mL; in the data set with Moraxella catarrhalis, 4 µg/mL.
On to `Cl.O=C(COc1ccc(-c2nc3ccc(C4=NCCCN4)cc3s2)cc1F)c1ccccc1`, for which the MIC amounted to 128 µg/mL in the data set with Enterococcus faecalis; 16 µg/mL in the data set with Escherichia coli; 128 µg/mL in the data set on Staphylococcus aureus; 4 µg/mL in the data set with Moraxella catarrhalis; 32 µg/mL in the data set on Streptococcus pneumoniae [1]; 128 µg/mL in the data set on Streptococcus pyogenes [2]. Further, the MIC in the data set on Streptococcus pyogenes [3] came out at 32 µg/mL; with Streptococcus pneumoniae [4] it was 128 µg/mL. The outcome in the data set with Calf thymus DNA [5] and with AT rich DNA [7] was Active. The ΔTm in the data set with AT rich DNA [6] turned out to be 3.8 °C; in the data set on Calf thymus DNA [9], 0 °C. For the same compound, the half-inhibitory concentration (IC50) in data set [8] was above 100 µM.
Regarding `Cl.c1cc(-c2nc3ccc(C4=NCCCN4)cc3s2)ccc1OCc1c[nH]nn1`, the MIC was above 128 µg/mL in the data set with Enterococcus faecalis, above 128 µg/mL in the data set on Escherichia coli, above 128 µg/mL in the data set with Staphylococcus aureus and 32 µg/mL with Moraxella catarrhalis.
With `Cl.O=C(COc1ccc(-c2nc3ccc(C4=NCCCN4)cc3s2)cc1)c1ccccc1`, the MIC in the data set on Enterococcus faecalis was above 128 µg/mL; in the data set on Escherichia coli it was 32 µg/mL; in the data set on Staphylococcus aureus, 128 µg/mL; in the data set with Moraxella catarrhalis, 8 µg/mL. The outcome with Calf thymus DNA [5] and in the data set on AT rich DNA [7] was Active. Also, the figures for the shift in melting temperature (ΔTm) with AT rich DNA [6] and in the data set with Calf thymus DNA [9] were 3.1 °C and 0 °C, respectively. Also, the fold change (FC) in the data set on AT rich DNA [10] is 4.9. For the same compound, in the data set on AT rich DNA [11], the log Ks amounted to 5.3.

As a reminder, the MIC is the least concentration at which growth counts as inhibited. One may read the ΔTm as the change in melting temperature against a reference sample. Broadly, the IC50 is the point on the concentration scale where inhibition reaches its midpoint.
